Results as given in ChEMBL document CHEMBL4190381, “Biofilm inhibition and anti-Candida activity of a cationic lipo-benzamide molecule with twin-nonyl chain” (Bioorg Med Chem Lett, 2018).
Values after ≈ are worked out from the molar mass of the structure shown. Active and inactive are the calls of the source. No cut-off for these calls is given here.

What was measured:
Candida albicans [1] = experiment: Antifungal activity against Candida albicans ATCC 90028 planktonic cells assessed as inhibition of fungal growth incubated for 48 hrs by broth microdilution assay; format: functional; details: for MIC80: ATCC 90028, 48 h
How it was run: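 Broth microdilution against planktonic C. albicans ATCC 90028. MIC is the lowest concentration giving […] relative to the growth control. Percent inhibition is taken against an untreated growth control and plotted versus concentration.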

Candida albicans [2] = experiment: Antifungal activity against Candida albicans SC5314 assessed as inhibition of fungal growth incubated for 48 hrs by broth microdilution assay; format: functional; details: SC5314, 48 h
How it was run: (§1)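 Broth microdilution against planktonic Candida cultures, with fluconazole as reference antifungal. MIC read as lowest concentration giving […] relative to a growth control without compound. Percentage inhibition versus growth control was plotted against concentration.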

Candida albicans [3] = experiment: Antifungal activity against Candida albicans Gu4 assessed as inhibition of fungal growth incubated for 48 hrs by broth microdilution assay; format: functional; details: Gu4, 48 h; how it was run: as §1
Candida albicans [4] = experiment: Antifungal activity against Candida albicans Gu5 assessed as inhibition of fungal growth incubated for 48 hrs by broth microdilution assay; format: functional; details: Gu5, 48 h; how it was run: as §1
Candida albicans [5] = experiment: Antifungal activity against Candida albicans DSY294 assessed as inhibition of fungal growth incubated for 48 hrs by broth microdilution assay; format: functional; details: DSY294, 48 h; how it was run: as §1
Candida albicans [6] = experiment: Antifungal activity against Candida albicans DSY296 assessed as inhibition of fungal growth incubated for 48 hrs by broth microdilution assay; format: functional; details: DSY296, 48 h; how it was run: as §1
Nakaseomyces glabratus = experiment: Antifungal activity against Candida glabrata MTCC 3814 assessed as inhibition of fungal growth incubated for 48 hrs by broth microdilution assay; format: functional; details: MTCC 3814, 48 h; how it was run: as §1
Pichia kudriavzevii = experiment: Antifungal activity against Candida krusei MTCC 9215 assessed as inhibition of fungal growth incubated for 48 hrs by broth microdilution assay; format: functional; details: MTCC 9215, 48 h; how it was run: as §1
Candida parapsilosis = experiment: Antifungal activity against Candida parapsilosis MTCC 7043 assessed as inhibition of fungal growth incubated for 48 hrs by broth microdilution assay; format: functional; details: Lodderomyces parapsilosis, MTCC 7043, 48 h; how it was run: as §1
Candida tropicalis = experiment: Antifungal activity against Candida tropicalis MTCC 9038 assessed as inhibition of fungal growth incubated for 48 hrs by broth microdilution assay; format: functional; details: MTCC 9038, 48 h; how it was run: as §1
Candida albicans [7] = experiment: Inhibition of adhesion of Candida albicans ATCC 90028 on polystyrene surface incubated for 90 mins by MTT assay; format: functional, organism-based
How it was run: (§2)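 C. albicans ATCC 90028 cells adhered to polystyrene wells with test compound. Adhesion is quantified by MTT metabolic assay and expressed as percent inhibition versus an untreated growth control. Fluconazole is the reference, tested up to 25 µg ml-1.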

Candida albicans [8] = experiment: Inhibition of adhesion of Candida albicans ATCC 90028 on polystyrene surface at 12.5 ug/ml incubated for 90 mins by MTT assay; format: functional; details: ATCC 90028, 1.5 h; how it was run: as §2
Candida albicans [9] = experiment: Antibiofilm activity against Candida albicans ATCC 90028 grown on polystyrene surface assessed as inhibition of biofilm formation added immediately after cell adhesion by MTT assay; format: functional
How it was run: (§3)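 1x10^6 C. albicans ATCC 90028 cells allowed to grow and adhere in polystyrene-coated 96-well wells; compound added at different time points to cover adhesion, biofilm formation or mature biofilm stages. Inhibition quantified by MTT metabolic assay against untreated growth control. BIC80 and BEC80 taken as concentrations giving 80% inhibition of formation or of mature biofilm respectively.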

Candida albicans [10] = experiment: Antibiofilm eradication activity against Candida albicans ATCC 90028 grown on polystyrene surface assessed as inhibition of mature biofilm formation added 24 hrs after biofilm maturation and measured after 48 hrs by MTT assay; format: functional; how it was run: as §3
Candida albicans [11] = experiment: Toxicity in Candida albicans ATCC 90028 planktonic cells assessed as induction of protein release at 12.5 ug/ml incubated for 1 hr by spectrophotometry; format: organism-based
How it was run: (§4)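 C. albicans cells incubated with increasing compound concentrations. Supernatant OD260 (nucleic acids) and OD280 (proteins) recorded to quantify macromolecule release on lysis.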

Erythrocyte = experiment: Hemolytic activity in human erythrocytes assessed as induction of hemolysis incubated for 1 hr by spectrophotometry; format: cell-based
How it was run: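 Human erythrocytes incubated with a range of concentrations. Released hemoglobin is measured spectrophotometrically and expressed as percent hemolysis. 1% Triton X-100 gives 100% lysis, and a buffer-treated sample is the negative control. HC90 is the concentration lysing 90% of RBCs.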

[12] = Safety index, ratio of HC90 for hemolytic activity in human erythrocytes to MIC for antifungal activity against Candida albicans ATCC 90028 planktonic cells; format: toxicity, cell-based
Candida albicans [13] = experiment: Toxicity in Candida albicans ATCC 90028 planktonic cells assessed as induction of nucleic acids release at 12.5 ug/ml incubated for 1 hr by spectrophotometry; format: organism-based; how it was run: as §4
Candida albicans [14] = experiment: Toxicity in Candida albicans ATCC 90028 planktonic cells assessed as induction of morphological changes at 3.1 ug/ml incubated for 24 hrs by scanning electron Microscopy; format: organism-based
How it was run: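 C. albicans ATCC 90028 cells incubated 24 h with 3.1 µg ml-1 compound. Surface morphology examined by scanning electron microscopy at 2500X and 5000X magnification against untreated cells.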

Candida albicans [15] = experiment: Antibiofilm activity against Candida albicans ATCC 90028 grown on polystyrene surface assessed as inhibition of biofilm formation at 1.56 to 25 ug/ml added immediately after cell adhesion by bright-field microscopy; format: functional, organism-based
How it was run: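 1x10^6 C. albicans ATCC 90028 cells allowed to adhere and grow in polystyrene 96-well wells; compound at 1.56, 3.12, 6.25, 12.5 and 25 µg ml-1; biofilm examined microscopically against an untreated growth control.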

Candida albicans [16] = experiment: Inhibition of adhesion of Candida albicans ATCC 90028 on polystyrene surface up to 25 ug/ml incubated for 90 mins by MTT assay; format: functional, organism-based; how it was run: as §3

Compound	growth inhibition (GI) (Candida albicans [1])	MIC80 (Candida albicans [1])	MIC80 (Candida albicans [2])	MIC80 (Candida albicans [3])	MIC80 (Candida albicans [4])	MIC80 (Candida albicans [5])	MIC80 (Candida albicans [6])	MIC80 (Nakaseomyces glabratus)	MIC80 (Pichia kudriavzevii)	MIC80 (Candida parapsilosis)	MIC80 (Candida tropicalis)	also measured
CCCCCCCCCCC[N+](C)(CCCCCCCCCCC)CCNC(=O)c1ccc(OC)cc1.[I-]	Dose-dependent effect	≤ 3.1 µg/mL										
CCCCCCCCC[N+](C)(CCCCCCCCC)CCNC(=O)c1ccc(OC)cc1.[I-]	Dose-dependent effect	3.1 µg/mL	1.5 µg/mL	3.1 µg/mL	3.1 µg/mL	1.5 µg/mL	1.5 µg/mL	1.5 µg/mL	1.5 µg/mL	1.5 µg/mL	0.7 µg/mL	inhibition (Candida albicans [7]): Dose-dependent effect; inhibition at 12.5 µg/mL (Candida albicans [8]): 90%; MBIC80 (Candida albicans [9]): 3.12 µg/mL; MBEC80 (Candida albicans [10]): 12.5 µg/mL; Activity (Candida albicans [11]): Non-Toxic; HC90 (Erythrocyte): 12.5 µg/mL; selectivity ratio [12]: 4; Activity (Candida albicans [13]): Non-Toxic; Activity (Candida albicans [14]): Non-Toxic; Activity (Candida albicans [15]): Active
CCCCCCCC[N+](C)(CCCCCCCC)CCNC(=O)c1ccc(OC)cc1.[I-]	Dose-dependent effect	≤ 6.2 µg/mL										
CCCCCCCCCC[N+](C)(CCCCCCCCCC)CCNC(=O)c1ccc(OC)cc1.[I-]	Dose-dependent effect	≤ 6.2 µg/mL										
OC(Cn1cncn1)(Cn1cncn1)c1ccc(F)cc1F [FLUCONAZOLE]		4 µg/mL (≈ 13.1 µM)	2 µg/mL (≈ 6.53 µM)	4 µg/mL (≈ 13.1 µM)	128 µg/mL (≈ 418 µM)	4 µg/mL (≈ 13.1 µM)	128 µg/mL (≈ 418 µM)	4 µg/mL (≈ 13.1 µM)	64 µg/mL (≈ 209 µM)	2 µg/mL (≈ 6.53 µM)	4 µg/mL (≈ 13.1 µM)	inhibition (Candida albicans [16]): inactive; inhibition (Candida albicans [9]): inactive; inhibition (Candida albicans [10]): inactive
